Measured values: ChEMBL document CHEMBL3425449, “Identification of MK-8133: An orexin-2 selective receptor antagonist with favorable development properties” (Bioorg Med Chem Lett, 2015)
Values after ≈ are worked out from the molar mass of the structure shown.

Assays:
CHO-K1 = assay: Selectivity index, ratio of IC50 for human OX1R expressed in CHOK1 cells to IC50 for human OX2R expressed in CHOK1 cells by FLIPR assay; type: cell-based
Method in brief: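 Ratio of OX1R FLIPR IC50 to OX2R FLIPR IC50. Both come from Ca2+-flux assays on human orexin receptors expressed in CHO-K1 cells, each averaged over n ≥ 2 experiments.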

Orexin receptor type 2 [1] = biological target: T1, Orexin receptor type 2 (Homo sapiens, UniProt O43614); assay: Displacement of [3H]-(S)-N-(2-(1H-pyrrol-1-yl)phenyl)-1-(2-(1-methyl-1H-benzo[d]imidazol-2-ylthio)acetyl)pyrrolidine-2-carboxamide from human OX2R expressed in CHOK1 cells by radioligand binding assay; type: cell-based, CHO-K1
T1 sequence (O43614 whole entry): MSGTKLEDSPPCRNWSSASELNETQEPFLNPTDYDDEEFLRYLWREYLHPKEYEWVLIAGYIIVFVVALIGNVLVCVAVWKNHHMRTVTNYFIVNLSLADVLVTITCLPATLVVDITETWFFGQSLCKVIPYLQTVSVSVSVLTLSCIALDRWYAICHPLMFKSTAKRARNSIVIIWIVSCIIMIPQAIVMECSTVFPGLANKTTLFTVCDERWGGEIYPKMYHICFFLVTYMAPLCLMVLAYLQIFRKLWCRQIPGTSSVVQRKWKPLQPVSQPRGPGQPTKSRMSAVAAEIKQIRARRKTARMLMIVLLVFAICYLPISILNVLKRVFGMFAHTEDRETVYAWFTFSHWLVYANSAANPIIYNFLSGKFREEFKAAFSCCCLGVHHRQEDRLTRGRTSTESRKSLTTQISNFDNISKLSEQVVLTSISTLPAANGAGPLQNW
Method in brief: (§1)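 Radioligand competition binding on membranes from CHO-K1 cells overexpressing the human orexin receptor.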

[2] = biological target: T2, Orexin/Hypocretin receptor type 1 (Homo sapiens, UniProt O43613); assay: Displacement of [3H]-(S)-N-(biphenyl-2-yl)-1-(2-(1-methyl-1H-benzo[d]imidazol-2-ylthio)acetyl)pyrrolidine-2-carboxamide from human OX1R expressed in CHOK1 cells by radioligand binding assay; type: cell-based, CHO-K1; method in brief: as §1
T2 sequence (O43613 whole entry): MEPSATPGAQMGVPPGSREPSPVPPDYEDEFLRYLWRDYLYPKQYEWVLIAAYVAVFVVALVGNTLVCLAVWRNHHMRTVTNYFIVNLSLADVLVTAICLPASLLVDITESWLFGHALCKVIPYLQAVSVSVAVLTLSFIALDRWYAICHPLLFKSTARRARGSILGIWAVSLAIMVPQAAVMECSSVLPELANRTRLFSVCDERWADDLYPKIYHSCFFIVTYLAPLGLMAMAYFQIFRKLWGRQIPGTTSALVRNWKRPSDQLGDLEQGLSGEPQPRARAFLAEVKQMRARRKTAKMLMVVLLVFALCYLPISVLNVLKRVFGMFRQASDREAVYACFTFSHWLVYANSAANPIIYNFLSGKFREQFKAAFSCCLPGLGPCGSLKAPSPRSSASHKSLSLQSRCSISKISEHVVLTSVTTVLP

[3] = Intrinsic clearance in human microsomes; type: ADME, Microsome
[4] = Lipophilicity, log D of the compound by HPLC method; type: physicochemical
[5] = biological target: T2, Orexin/Hypocretin receptor type 1; assay: Antagonist activity against human OX1R expressed in CHOK1 cells assessed as inhibition of orexin A-induced […] Ca2+ mobilization by FLIPR assay; type: functional, cell-based, CHO-K1
Method in brief: (§2)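 Cell-based FLIPR assay measuring Ca2+ flux as the functional read-out of orexin receptor antagonism. Target is the human orexin receptor expressed in CHO-K1 cells.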

[6] = Solubility of the compound at pH 7; type: physicochemical; conditions: buffer
Orexin receptor type 2 [7] = biological target: T1, Orexin receptor type 2; assay: Antagonist activity against human OX2R expressed in CHOK1 cells assessed as inhibition of orexin A-induced […] Ca2+ mobilization by FLIPR assay; type: functional, cell-based, CHO-K1; method in brief: as §2
[8] = Clearance in Wistar Han rat at 10 mg/kg, po or 2 mg/kg, iv; type: ADME, organism-based; conditions: in vivo
Method in brief: (§3)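 Pharmacokinetics in Wistar Han rats (n = 2) after intravenous and oral dosing. Oral dose was 10 mg/kg in PEG400:Tween80/water 40:10:50. IV dose was 2 mg/kg in DMSO/PEG400/water 20:60:20.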

[9] = Volume of distribution at steady state in dog at 10 mg/kg, po or 2 mg/kg, iv; type: ADME, organism-based, Canis lupus familiaris; conditions: in vivo, read-out: Vdss
Method in brief: (§4)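 Dog pharmacokinetics determined after intravenous and oral administration.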

[10] = Volume of distribution at steady state in Wistar Han rat at 10 mg/kg, po or 2 mg/kg, iv; type: ADME, organism-based; conditions: in vivo, read-out: Vdss; method in brief: as §3
[11] = Half life in Wistar Han rat at 10 mg/kg, po or 2 mg/kg, iv; type: ADME, organism-based; conditions: in vivo; method in brief: as §3
[12] = Clearance in dog at 10 mg/kg, po or 2 mg/kg, iv; type: ADME, organism-based, Canis lupus familiaris; conditions: in vivo; method in brief: as §4
[13] = Oral bioavailability in dog at 10 mg/kg; type: ADME, organism-based, Canis lupus familiaris; conditions: in vivo; method in brief: as §4
[14] = Oral bioavailability in Wistar Han rat at 10 mg/kg; type: ADME, organism-based; conditions: in vivo; method in brief: as §3
[15] = Half life in dog at 10 mg/kg, po or 2 mg/kg, iv; type: ADME, organism-based, Canis lupus familiaris; conditions: in vivo; method in brief: as §4
Plasma [16] = assay: Stability in human plasma; type: ADME, cell-free
Plasma [17] = assay: Stability in rat plasma; type: ADME, cell-free

Row | Compound | Ratio IC50 (CHO-K1) | Ki (Orexin receptor type 2 [1]) [nM] | Ki [2] [nM] | IC50 [5] [nM] | IC50 (Orexin receptor type 2 [7]) [nM] | further results
1 | C[C@@H]1CC[C@@H](Oc2cc(F)ccn2)CN1C(=O)c1ccccc1-n1nccn1 | 68 | 3.9 | 430 | – | – | –
2 | C[C@@H]1CC[C@@H](Oc2cc(C#N)ccn2)CN1C(=O)c1ccccc1OC(F)F | > 314 | – | – | > 10000 | 37 | CLint scaled [3]: 43 mL/min/kg; logD [4]: ND(Insoluble); solubility [6]: Insoluble
3 | CC(C)OC(=O)c1ccccc1C(=O)N1C[C@H](Oc2cc(C#N)ccn2)CC[C@H]1C | 87 | – | – | 3300 | 38 | logD ([4]; read-out: logD): 3.6; solubility ([6]; read-out: solubility): 115 µM (≈ 46.9 µg/mL)
4 | C[C@@H]1CC[C@@H](Oc2cc(C(F)(F)F)ccn2)CN1C(=O)c1ccccc1-n1nccn1 | 21 | 0.2 | 64 | 370 | – | –
5 | C[C@@H]1CC[C@@H](Oc2cc(Br)ccn2)CN1C(=O)c1ccccc1-n1nccn1 | 37 | 1.8 | 130 | 380 | 10 | –
6 | Cc1cccnc1O[C@@H]1CC[C@@H](C)N(C(=O)c2ccccc2-n2nccn2)C1 | – | 621 | 4760 | – | – | –
7 | Cc1ccnc(O[C@@H]2CC[C@@H](C)N(C(=O)c3ccccc3-n3nccn3)C2)c1 | 49 | 2.6 | 166 | 788 | – | –
8 | Cc1ccc(O[C@@H]2CC[C@@H](C)N(C(=O)c3ccccc3-n3nccn3)C2)nc1 | 16 | 2.6 | 37 | 142 | 9 | –
9 | C[C@@H]1CC[C@@H](Oc2cc(I)ccn2)CN1C(=O)c1ccccc1-n1nccn1 | 57 | 0.4 | 59 | – | 7.2 | –
10 | C[C@@H]1CC[C@@H](Oc2cc(S(C)(=O)=O)ccn2)CN1C(=O)c1ccccc1-n1nccn1 | 33 | 0.9 | 350 | 510 | 16 | –
11 | C#Cc1ccnc(O[C@@H]2CC[C@@H](C)N(C(=O)c3ccccc3-n3nccn3)C2)c1 | 23 | 0.6 | 49 | 240 | 10 | –
12 | C[C@@H]1CC[C@@H](Oc2cc(C(=O)N(C)C)ccn2)CN1C(=O)c1ccccc1-n1nccn1 | > 105 | 6.5 | 470 | > 10000 | 95 | –
13 | CSc1ccnc(O[C@@H]2CC[C@@H](C)N(C(=O)c3ccccc3-n3nccn3)C2)c1 | 16 | 0.2 | 39 | 110 | 6.7 | –
14 | C[C@@H]1CC[C@@H](Oc2cc(N(C)C)ccn2)CN1C(=O)c1ccccc1-n1nccn1 | 12 | 4.5 | 1400 | 1500 | 130 | –
15 | CCOC(=O)c1ccccc1C(=O)N1C[C@H](Oc2cc(C#N)ccn2)CC[C@H]1C | 349 | – | – | 7100 | 21 | CLint scaled [3]: 37 mL/min/kg; logD ([4]; read-out: logD): 3.2; solubility ([6]; read-out: solubility): 121 µM (≈ 47.6 µg/mL)
16 | C[C@@H]1CC[C@@H](Oc2ccccn2)CN1C(=O)c1ccccc1-n1nccn1 | – | 2400 | 14000 | – | – | –
17 | C[C@@H]1CC[C@@H](Oc2cc(C#N)ccn2)CN1C(=O)c1ccccc1-n1nccn1 | 293 | – | 830 | 3800 | 13 | clearance [8]: 18 mL/min/kg; Vd [9]: 1.5 L/kg; CLint scaled [3]: 16 mL/min/kg; logD ([4]; read-out: logD): 3; Vd [10]: 1.7 L/kg; half-life [11]: 1.7 h; clearance [12]: 27 mL/min/kg; bioavailability [13]: 13%; bioavailability [14]: 17%; solubility ([6]; read-out: solubility): 148 µM (≈ 57.5 µg/mL); half-life [15]: 1.1 h
18 | COc1ccnc(O[C@@H]2CC[C@@H](C)N(C(=O)c3ccccc3-n3nccn3)C2)c1 | 49 | 1.3 | 140 | – | – | –
19 | CCc1ccnc(O[C@@H]2CC[C@@H](C)N(C(=O)c3ccccc3-n3nccn3)C2)c1 | 28 | 0.6 | 57 | 310 | 11 | –
20 | Cc1nc(-c2ccccc2C(=O)N2C[C@H](Oc3cc(C#N)ccn3)CC[C@H]2C)no1 | 361 | – | – | 8400 | 25 | clearance [8]: 30 mL/min/kg; Vd [9]: 0.54 L/kg; CLint scaled [3]: 23 mL/min/kg; logD ([4]; read-out: logD): 3; Vd [10]: 1.3 L/kg; half-life [11]: 1.3 h; clearance [12]: 4.6 mL/min/kg; bioavailability [13]: 54%; bioavailability [14]: 26%; solubility ([6]; read-out: solubility): 162 µM (≈ 65.4 µg/mL); half-life [15]: 1.5 h
21 | COC(=O)c1ccccc1C(=O)N1C[C@H](Oc2cc(C#N)ccn2)CC[C@H]1C | > 490 | – | – | 10000 | 21 | Stability (Plasma [16]): Unstable; CLint scaled [3]: < 16 mL/min/kg; logD ([4]; read-out: logD): 2.9; Stability (Plasma [17]): Unstable; solubility ([6]; read-out: solubility): 151 µM (≈ 57.3 µg/mL)
22 | C[C@@H]1CC[C@@H](Oc2cc(-c3ccccc3)ccn2)CN1C(=O)c1ccccc1-n1nccn1 | 54 | 3.8 | 360 | 2400 | 45 | –
23 | Cc1cccc(O[C@@H]2CC[C@@H](C)N(C(=O)c3ccccc3-n3nccn3)C2)n1 | 23 | 7.6 | 12 | 745 | 33 | –
24 | COC(=O)c1ccnc(O[C@@H]2CC[C@@H](C)N(C(=O)c3ccccc3-n3nccn3)C2)c1 | 82 | 3.9 | 310 | 1800 | 22 | –
25 | C[C@@H]1CC[C@@H](Oc2cc(Cl)ccn2)CN1C(=O)c1ccccc1-n1nccn1 | 51 | 1.4 | 120 | – | 11 | –
26 | C[C@@H]1CC[C@@H](Oc2cc(C#N)ccn2)CN1C(=O)c1ccccc1CC(F)(F)F | > 312 | – | – | > 10000 | 32 | CLint scaled [3]: 132 mL/min/kg; logD ([4]; read-out: logD): 3.6; solubility ([6]; read-out: solubility): 95 µM (≈ 38.3 µg/mL)
